“Also recorded” adds a separate entry of the source.
Target: Bos taurus Arp2/3 complex (Bos taurus, UniProt A7MB62+P61157)
Assay: Pyrene actin polymerization assay
Assay type: biochemical
Conditions: for increase in IC50 relative to 1 / inhibition of Arp2/3 complex (in words): actin polymerization assay; for increase in IC50 relative to 1: compared to 1
Outline: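 Bovine Arp2/3 complex from calf thymus, activated by human N-WASp-VCA (residues 428-505, E. coli-expressed). Rabbit muscle actin, 30% pyrene-labelled at […], Mg/EGTA-exchanged. Polymerization started by adding Arp2/3 and VCA; final buffer 10 mM imidazole pH 7.0, 50 mM KCl, 1 mM EGTA, 1 mM MgCl2, 1 mM DTT. Read at ex 365/em 407 nm every 10 s for 45 min. Inhibitor tested up to 200 μM. IC50 from a fit of maximal rate (nM actin s⁻¹) versus concentration.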

## Cc1[nH]c2ccccc2c1CCNC(=O)c1ccc(O)cc1F [Compound 2, 2-fluoro-4-hydroxy-N-(2-(2-methyl-1H-indol-3-yl)ethyl)benzamide]
  IC50: 4 ± 1 µM

## Cc1[nH]c2ccc(Cl)cc2c1CCNC(=O)c1ccccc1F [Compound 3, N-(2-(5-chloro-2-methyl-1H-indol-3-yl)ethyl)-2-fluorobenzamide]
  IC50: 18 ± 5 µM
  increase in IC50 relative to 1: nearly double; also recorded: only slightly

## COc1ccc(C(=O)NCCc2c(C)[nH]c3ccccc23)c(F)c1 [Compound 4, 2-fluoro-4-methoxy-N-(2-(2-methyl-1H-indol-3-yl)ethyl)benzamide]
  IC50: 19 ± 6 µM
  increase in IC50 relative to 1: nearly double
Higher IC50 than 2
  IC50 relative to 2: fivefold

## Cc1[nH]c2ccccc2c1CCNC(=O)c1ccc(Cl)cc1F [Compound 6, 4-chloro-2-fluoro-N-(2-(2-methyl-1H-indol-3-yl)ethyl)benzamide]
  IC50: 32 ± 18 µM
  increase in IC50 relative to 1: approximately 3 fold

## Cc1[nH]c2ccccc2c1CCNC(=O)c1ccc(Cl)cc1 [Compound 7, 4-chloro-N-(2-(2-methyl-1H-indol-3-yl)ethyl)benzamide]
  IC50: 181 ± 85 µM
  inhibition of Arp2/3 complex (in words): greatly reduced or no inhibition
  increase in IC50 relative to 1: 15-20 fold

## Cc1[nH]c2ccccc2c1CCNC(=O)c1cccc(Cl)c1F [Compound 8, 3-chloro-2-fluoro-N-(2-(2-methyl-1H-indol-3-yl)ethyl)benzamide]
  IC50: 238 ± 91 µM
  increase in IC50 relative to 1: 15-20 fold

## Cc1[nH]c2ccccc2c1CCNC(=O)c1ccccc1Cl [Compound 10, 2-chloro-N-(2-(2-methyl-1H-indol-3-yl)ethyl)benzamide]
  inhibition of Arp2/3 complex (in words): greatly reduced or no inhibition; also recorded: completely abolishes inhibition

## Cc1[nH]c2ccccc2c1CCNC(=O)c1cccc(Cl)c1 [Compound 11, 3-chloro-N-(2-(2-methyl-1H-indol-3-yl)ethyl)benzamide]
  inhibition of Arp2/3 complex (in words): greatly reduced or no inhibition

From article PMC3531959 (ChemMedChem, 2012)
